# Results pooled from the literature.
# Protocols differ between the studies behind these lines.
# Target: Inhibitor of nuclear factor kappa-B kinase subunit beta (IKBKB, Homo sapiens, UniProt O14920)
# One construct used (O14920 1-756): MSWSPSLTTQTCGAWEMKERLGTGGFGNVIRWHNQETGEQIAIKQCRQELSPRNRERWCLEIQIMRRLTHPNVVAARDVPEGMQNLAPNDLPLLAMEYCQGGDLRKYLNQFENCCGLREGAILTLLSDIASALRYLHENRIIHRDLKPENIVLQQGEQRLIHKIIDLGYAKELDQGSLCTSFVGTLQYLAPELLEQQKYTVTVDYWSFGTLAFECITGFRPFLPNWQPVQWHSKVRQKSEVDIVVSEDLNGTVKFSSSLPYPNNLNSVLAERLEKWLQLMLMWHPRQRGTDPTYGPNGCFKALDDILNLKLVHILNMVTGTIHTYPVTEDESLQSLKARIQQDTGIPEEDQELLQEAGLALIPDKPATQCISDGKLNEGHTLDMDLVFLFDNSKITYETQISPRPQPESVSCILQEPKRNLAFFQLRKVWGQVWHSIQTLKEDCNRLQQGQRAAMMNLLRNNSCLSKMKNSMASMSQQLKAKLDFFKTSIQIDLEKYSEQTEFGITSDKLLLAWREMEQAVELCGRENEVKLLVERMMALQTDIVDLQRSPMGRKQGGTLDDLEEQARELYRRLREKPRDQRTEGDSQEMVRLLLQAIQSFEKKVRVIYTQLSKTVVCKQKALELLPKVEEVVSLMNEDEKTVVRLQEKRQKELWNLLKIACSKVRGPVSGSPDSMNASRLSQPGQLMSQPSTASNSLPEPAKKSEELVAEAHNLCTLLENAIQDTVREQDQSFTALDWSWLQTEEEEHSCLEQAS
SMILES,effect on,action,method,tested at,endpoint,result
Nc1ncc(-c2nc(N3CCOCC3)nc(N3CCOCC3)n2)c(C(F)F)n1,binding,,competition with immobilised ligand,10 µM,remaining binding,77%
Cn1cncc1[C@](O)(COc1ccc(C#N)cc1-c1ccc(OC(F)(F)F)cc1)c1ccc(C#N)cc1,cell-free assay,,competition with immobilised ligand,1 µM,remaining binding,87%
CC(C)(C)c1cc(C=C(C#N)C#N)cc(Br)c1O,enzyme activity,inhibitor,,0.5 µM,remaining activity,95.7%
C#Cc1n[nH]c2c(-c3cn([C@@H](C)c4ccccn4)c(=O)[nH]c3=O)cc(F)cc12,enzyme activity,inhibitor,,0.1 µM,inhibition,0.8%
Cc1nn(C)cc1-c1nc2c(N3CCN(Cc4ccc(Cl)cc4)CC3)c(Cl)cnc2[nH]1,binding,,competition with immobilised ligand,1 µM,remaining binding,100%
Cn1cc(-c2cc(F)cc(N3CCn4c(cc5c4CCCC5)C3=O)c2CO)cc(Nc2ccc(N3CCN(C4COC4)CC3)cn2)c1=O,enzyme activity,inhibitor,,0.1 µM,inhibition,5%
COc1ncccc1-c1cnn2ccc(N3CCN(C(=O)OC(C)C)CC3)nc12,binding,,competition with immobilised ligand,1 µM,remaining binding,61%
O=c1[nH]c2ccccc2n1C1CCN(Cc2ccc(-c3[nH]c4cc5ncnc5cc4nc3-c3ccccc3)cc2)CC1,enzyme activity,,,0.5 µM,remaining activity,101%
N#CC1(c2ccccn2)CCN(Cc2cc(C(=O)O)c(=O)n3ccccc23)CC1,cell-free assay,,competition with immobilised ligand,1 µM,remaining binding,100%
C#Cc1n[nH]c2c(-c3cn([C@@H](C)c4ccccc4)c(=O)[nH]c3=O)cc(F)cc12,enzyme activity,inhibitor,,0.1 µM,inhibition,-2.2%
